Assay results reported in paper PMC10548513 (Chemical Science, 2023).
Positions of bridges follow the written chain, without caps; N, C: chain ends. Non-standard residues stand in square brackets, D forms with d. Residues, ends and D or L forms follow the SMILES beside them. No end group written: not given here. R8 = C=CCCCCCC[C@@](C)(N)C(=O)O; S5 = C=CCCC[C@](C)(N)C(=O)O

Columns and labels:
[1] = test system: HeLa cells; test: Peptide cytotoxicity, WST-8; assay type: cell-based; conditions: 24 h; for Cytotoxicity at 10 µM: peptide 10 µM; for Cytotoxicity at 30 µM: peptide 30 µM
[2] = Relative hydrophobicity by UPLC retention time; assay type: physicochemical; conditions: comparison among stapled peptides st4-1–6 and st7-1–6 (Table S1)
[3] = test system: HeLa cells; test: Luciferase reporter assay, transfection of pDNA with peptide/pDNA complexes; assay type: cell-based; conditions: N/P ratio 16, 24 h
Method in brief: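 Peptide/pDNA complexes were made with luciferase-encoding (rLuc) pDNA at an N/P charge ratio (peptide cationic residues to pDNA phosphate) of 8 or 16. They were added to HeLa cells for 24 h. Transfection was read as luminescence, given as RLU normalized to blank; n = 3, mean ± standard deviation.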

[4] = test system: Huh-7-Luc cells; test: RNAi assay by luciferase assay, peptide/siRNA complexes; assay type: cell-based, human; conditions: peptide/Luc-siRNA complex, N/P ratio 16, 48 h, n = 5
Method in brief: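 Complexes of peptide with firefly GL3 luciferase siRNA, or scrambled-sequence control siRNA, were prepared at N/P 8 or 16. They were added to Huh-7 cells stably expressing luciferase and incubated for 48 h. Silencing was measured as loss of luminescence; n = 5, mean ± standard deviation.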

Row | Compound | Cytotoxicity at 10 µM [1] | Relative hydrophobicity from UPLC retention times [2] | Transfection efficiency of pDNA relative to st7-5 [3] | Reduction of the luminescence signal (gene silencing) with Luc-siRNA [4] [%] | Cytotoxicity at 30 µM [1]
1 | CC[C@H](C)[C@H](NC(=O)CN)C(=O)N[C@@H](CCCCN)C(=O)N[C@@H](CCCCN)C(=O)N[C@@H](Cc1ccccc1)C(=O)N[C@@H](CC(C)C)C(=O)N[C@@H](CCCCN)C(=O)N[C@]1(C)CCCCCCC=CCCC[C@@](C)(C(=O)N[C@@H](Cc2ccccc2)C(=O)N[C@@H](CCCCN)C(N)=O)NC(=O)[C@H](CCCCN)NC(=O)[C@H](C(C)C)NC(=O)[C@H](Cc2ccccc2)NC(=O)[C@H](CCCCN)NC(=O)[C@H](CCCCN)NC(=O)[C@H](C)NC1=O [st7-5] (H-GIKKFLK[R8]AKKFVK[S5]FK-NH2; staple 8-15) | did not show significant cytotoxicity | most hydrophobic | – | – | –
2 | CC[C@H](C)[C@H](NC(=O)CN)C(=O)N[C@@H](CCCNC(=N)N)C(=O)N[C@@H](CCCNC(=N)N)C(=O)N[C@@H](Cc1ccccc1)C(=O)N[C@@H](CC(C)C)C(=O)N[C@@H](CCCNC(=N)N)C(=O)N[C@]1(C)CCCCCCC=CCCC[C@@](C)(C(=O)N[C@@H](Cc2ccccc2)C(=O)N[C@@H](CCCNC(=N)N)C(N)=O)NC(=O)[C@H](CCCNC(=N)N)NC(=O)[C@H](C(C)C)NC(=O)[C@H](Cc2ccccc2)NC(=O)[C@H](CCCNC(=N)N)NC(=O)[C@H](CCCNC(=N)N)NC(=O)[C@H](C)NC1=O [st7-5_R] (H-GIRRFLR[R8]ARRFVR[S5]FR-NH2; staple 8-15) | did not show significant cytotoxicity | – | about 100 times | ~70 | –
3 | GIGKFLHSAKKFGKAFVGEIMNS-NH2 [Magainin 2, reference compound] | – | – | – | – | did not exhibit cytotoxicity
4 | GIKKFLKSAKKFVKAFK-NH2 [Pep-1] | – | – | – | – | did not exhibit cytotoxicity
